CCR6 antag – CCR6 receptor antagonists, primary screen, cell-based, CHO-K1, luminescence, beta-arrestin, uHTS | C-C chemokine receptor type 6 (Homo sapiens), P51684 | CHO-K1 CCR6 PathHunter beta-arrestin, CCL20-stimulated | inhibition, % at 20 µM | actives 0.49% (n = 340,000);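 active = compounds whose inhibition of the agonist-driven luminescence signal at 20 µM reaches about 50%, limit read from the data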;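 also: cells stimulated with CCL20 at 14 nM final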
APJ antagonist – antagonists of human apelin receptor APJ, primary screen, CHO-K1 cells, beta-arrestin complementation, luminescence; P35414; inhibition, % at 20 µM; actives 0.32% (n = 330,000);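 active = inhibition above about 40% at 20 µM, limit read from the data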;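 also: cells challenged with 10 nM apelin-13 agonist together with compound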
CXCR6 inh – CXCR6 receptor inhibitors, primary screen, cell-based, beta-arrestin, luminescence, CHO-K1 PathHunter, 1536-well; C-X-C chemokine receptor type 6 (Homo sapiens), O00574; inhibition, % at 20 µM; actives 0.36% (n = 360,000); in the data active = inhibition above about 34%, passing the limit was not always enough;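 also: antagonist mode with CXCL16 agonist at 10 nM final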
Target sequence (O00574 whole entry, looked up): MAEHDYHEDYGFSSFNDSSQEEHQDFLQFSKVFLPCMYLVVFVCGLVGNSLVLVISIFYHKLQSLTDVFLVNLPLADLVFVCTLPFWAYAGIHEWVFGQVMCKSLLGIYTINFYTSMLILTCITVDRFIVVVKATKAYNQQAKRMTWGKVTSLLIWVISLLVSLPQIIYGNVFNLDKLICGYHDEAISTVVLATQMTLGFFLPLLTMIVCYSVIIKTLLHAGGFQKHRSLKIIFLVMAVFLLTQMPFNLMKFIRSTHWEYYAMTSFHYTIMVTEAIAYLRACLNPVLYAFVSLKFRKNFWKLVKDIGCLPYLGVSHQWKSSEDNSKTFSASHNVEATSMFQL
EBI2 block – EBI2 receptor antagonists, beta-arrestin recruitment, primary screen, cell-based, luminescence, 7a,25-OHC stimulation, uHTS; G-protein coupled receptor 183 (Homo sapiens), P32249; 7a,25-OHC stimulated; inhibition, % at 5 µM; actives 0.81% (n = 360,000); AID 651636, 2012; in the data active = inhibition above about 38%;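 also: enzyme fragment complementation signal reports receptor beta-arrestin coupling in cells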
APJ agonist – agonists of human apelin receptor APJ, primary screen, CHO-K1 cells, PathHunter beta-arrestin, luminescence. P35414. 0% DMSO wells, 100% apelin. activation, % at 20 µM. actives 0.11% (n = 330,000);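 active = activation more than six SD over the plate average, tested at 20 µM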
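Test system – PathHunter CHO-K1 APJ (AGTRL-1) beta-arrestin reporter cells · Input – 1000 cells/well · Compound – single test compound dose, 20 µM final, 1% DMSO · Times – compound stimulation 90 min at 25 °C, detection 60 min · Technique – beta-gal luminescence · Read-out basis – APJ–arrestin association signal · Control set – negative DMSO alone, positive Apelin-13 at 10 nM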
EBI2 antag conf – EBI2 antagonist hit retest, beta-arrestin, confirmation, cell-based, single concentration, luminescence, 7a,25-OHC stimulation; shares compounds with EBI2 block; 7a,25-OHC antagonism; inhibition, % at 5 µM; actives 29% (n = 2,400); AID 651997, 2013;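 active = inhibition of at least 50%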
EBI2 agonist – EBI2 agonist activity of antagonist hits, confirmation, counter-screen for EBI2 antagonist project, cell-based, single concentration, agonist mode, luminescence; activation, % at 5 µM; EBI2-expressing cells, 60 min; 0% vehicle, 100% 7α,25-dihydroxycholesterol control; shares compounds with EBI2 block; 2,400 tested, under 10 active;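 active = activation of at least 50%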
bGal cs – E. coli beta-galactosidase enzyme inhibition, confirmation, counter-screen for EBI2 antagonist project, biochemical, luminescence, single concentration; shares compounds with EBI2 block; purified beta-galactosidase, luminescent Galacton Star, 15 min; inhibition, % at 5 µM; actives 1% (n = 2,400);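 active = replicate-average signal at least 3 plate SD below neutral wells, shown as high inhibition, flagging enzyme-inhibiting false positives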;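 also: higher means stronger loss of beta-gal luminescence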
Hits are given with their value; - = inactive; . = no result shown. Shown are actives, neighbours in structure and some others; about 1.5% of the full set was active somewhere.

SMILES | CCR6 antag | APJ antagonist | CXCR6 inh | EBI2 block | APJ agonist | EBI2 antag conf | EBI2 agonist | bGal cs
CCN1CCN(C(=O)/C=C/c2ccc([N+](=O)[O-])cc2)CC1 | - | - | - | 74 | - | - | - | -
CCOC(=O)C1(CCOc2ccccc2)CCN(C(=O)c2ccc(-n3cccn3)cc2)CC1 | - | - | - | 88.3 | - | 68.3 | - | -
C#CCN(C[C@@H]1[C@@H](OC(=O)NCCCCCC)[C@@H](OC(=O)NCCCCCC)Cn2c(=O)ccc(=O)n21)S(=O)(=O)c1ccc(C)cc1 | . | . | - | - | . | . | . | .
COc1ccc(N2CCN(C(=O)NC3CC(=O)N(c4ccc(OC)cc4)C3)CC2)cc1 (stereo unspecified) | - | - | - | 46 | - | - | - | -
O=C(N/N=C/c1ccc(N2CCOCC2)cc1)C1CC1 | - | - | - | - | - | . | . | .
Cc1ccc(NNC(=S)Nc2ccc(C(C)C)cc2)c(C)c1 | - | - | - | 70 | - | 62 | - | -
CC(=O)NCCNc1nc(NCC2CC2)nc2cc(-c3ccccc3)sc12 | . | . | - | - | . | . | . | .
CCC(C(=O)NC(C)(C)C)n1c(C(c2ccccc2)c2ccccc2)nc2ccccc21 (stereo unspecified) | . | . | . | - | . | . | . | .
COc1ccc(CN(C(=O)/C=C/C(=O)c2ccc(OC)cc2O)C(C(=O)NC2CCCCC2)c2ccncc2)cc1 (stereo unspecified) | - | - | - | - | - | . | . | .
O=C(NCc1ccc(F)cc1)C1CCCN(C(=O)Nc2ccccc2)C1 (stereo unspecified) | - | - | - | 50 | - | - | - | -
O=C(c1cc2c(s1)CCCC2)N1CCN(c2ccccc2)CC1 | - | - | - | - | - | . | . | .
CCOC(=O)[C@H]1[C@H]2COc3ccc(OC)cc3[C@@H]2N2C(=O)c3cc(C)ccc3NC(=O)[C@@]12C | - | - | - | - | - | . | . | .
O=C1NC[C@H](CC2CCCCC2)N(CCc2cccc3ccccc23)C1=O | . | . | - | - | . | . | . | .
C(=C\c1ccccc1)/CN1CCN(C(c2ccnc3ccccc23)c2nnnn2-c2ccc3c(c2)OCCO3)CC1 (stereo unspecified) | . | . | - | - | . | . | . | .
Cc1ccc(C)c(N2CCN(C(=O)c3ccc4nc(-c5ccco5)c(-c5ccco5)nc4c3)CC2)c1 | - | - | - | 44 | - | - | - | -
Clc1ccc(/C=C\c2nccc3c2[nH]c2ccccc23)cc1 | - | . | - | 64.8 | . | - | - | -
CC(C)(C)NC(=S)NC1CC1 | - | - | - | - | - | . | . | .
COc1ccc(CCC(=O)N2CCN(C(=O)c3ccccc3)CC2)cc1 | - | - | - | 55 | - | - | - | -
COc1ccc(NS(=O)(=O)c2cc([N+](=O)[O-])ccc2NN=Cc2ccccc2OCC(=O)O)cc1 | - | - | - | - | - | . | . | .
O=C(CCCc1cccs1)NCCc1c[nH]c2ccccc12 | - | - | - | 46 | - | - | - | -
COc1ccc(C=NNc2ccc([N+](=O)[O-])cc2S(=O)(=O)Nc2ccccc2C(=O)O)cc1OC | - | - | - | - | - | . | . | .
O=C(CCNC(=O)c1ccco1)Nc1ccc(Cl)cc1F | - | - | - | - | - | . | . | .
COc1ccc(CN2CCN(C(=O)c3ccc(-c4ccccc4)cc3)CC2)c(OC)c1OC | - | - | - | 68.4 | - | - | - | -
COc1ccccc1-c1cc(C(=O)N2CCN(S(=O)(=O)c3ccc(C)cc3)CC2)[nH]n1 | - | - | - | 62 | - | - | - | -
Cc1cc(N2CCN(Cc3ccccc3)CC2)n2nc(C)c(-c3ccccc3)c2n1 | - | - | - | 46.9 | - | - | - | -

Screens as filed in PubChem.
